Data as given in ChEMBL document CHEMBL3526095, “Characterization of the in vitro and in vivo metabolism and disposition and cytochrome P450 inhibition/induction profile of saxagliptin in human” (Drug Metab Dispos, 2012).
pIC50: −log10 of the molar value.

Columns and labels:
[1] = Drug metabolism in human assessed as parent compound level in feces at 50 mg, po after up to 168 hrs by LC-MS/MS analysis; format: ADME, organism-based; conditions: read-out: Drug metabolism
[2] = test system: Hepatocyte; test: Induction of CYP3A4 mRNA expression in human hepatocytes assessed as testosterone 6beta-hydroxylation up to 25 uM by LC-MS/MS analysis; format: ADME, cell-based
Procedure, shortened: (§1)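 Primary hepatocytes from three donors treated once daily for 3 days: saxagliptin 0.2–25 µM, M2 0.2–100 µM, 0.1% DMSO as vehicle. Microsomal activity assayed by LC-MS/MS: phenacetin 100 µM with 0.02 mg/ml protein (CYP1A2), bupropion 250 µM with 0.02 mg/ml (CYP2B6), testosterone 200 µM with 0.01 mg/ml (CYP3A4). mRNA measured by TaqMan qPCR as 2^ΔCT relative to endogenous control and DMSO.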

[3] = biological target: T1, Cytochrome P450 3A5 (Homo sapiens, UniProt P20815); test: Drug metabolism assessed as human CYP3A5-mediated 5-hydroxy saxagliptin formation at 10 uM after 30 mins by LC-MS/MS analysis; format: ADME; conditions: recombinant enzyme, 0.5 h
[4] = Drug metabolism in human assessed as metabolite level in urine at 50 mg, po up to 168 hrs by LC-MS/MS analysis; format: ADME, organism-based; conditions: in vivo
Procedure, shortened: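 Single 50-mg oral solution dose of [14C]saxagliptin (91.5 µCi) given to healthy male subjects after a 10-h fast. Urine collected as 0–12 h and 12–24 h pools, then in 24-h intervals to 168 h. Saxagliptin and M2 measured by validated positive-ESI LC-MS/MS with MRM; urine standard curves 25–5000 ng/ml for saxagliptin and 50–10,000 ng/ml for M2.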

[5] = Oral bioavailability in dog; format: ADME, organism-based, Canis lupus familiaris; conditions: in vivo
[6] = test system: Hepatocyte; test: Induction of CYP1A2 mRNA expression in human hepatocytes assessed as phenacetin O-deethylation up to 25 uM by LC-MS/MS analysis; format: ADME, cell-based; procedure, shortened: as §1
[7] = biological target: T2, Cytochrome P450 2A6 (Homo sapiens, UniProt P11509); test: Inhibition of CYP2A6 in human liver microsomes assessed as coumarin 7-hydroxylation preincubated for 15 mins by LC-MS/MS analysis in presence of NADPH; format: ADME
T2 sequence (P11509 whole entry): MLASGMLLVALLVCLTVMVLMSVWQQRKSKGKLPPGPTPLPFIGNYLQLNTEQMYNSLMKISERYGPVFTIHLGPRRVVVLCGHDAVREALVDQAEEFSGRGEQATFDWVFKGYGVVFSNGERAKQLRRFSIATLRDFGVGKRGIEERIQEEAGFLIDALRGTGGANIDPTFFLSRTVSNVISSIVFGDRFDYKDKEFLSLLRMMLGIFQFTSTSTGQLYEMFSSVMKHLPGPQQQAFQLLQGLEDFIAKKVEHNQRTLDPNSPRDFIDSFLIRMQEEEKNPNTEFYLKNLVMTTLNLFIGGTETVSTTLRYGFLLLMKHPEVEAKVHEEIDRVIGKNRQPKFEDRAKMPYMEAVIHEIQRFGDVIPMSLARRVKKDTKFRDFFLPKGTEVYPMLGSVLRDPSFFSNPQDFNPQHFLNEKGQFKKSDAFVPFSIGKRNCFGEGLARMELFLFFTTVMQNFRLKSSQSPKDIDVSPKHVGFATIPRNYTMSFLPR

[8] = biological target: T1, Cytochrome P450 3A5; test: Drug metabolism assessed as human CYP3A5-mediated metabolite formation treated with 10 uM of [14C]saxagliptin after 30 mins by LC-MS/MS analysis; format: ADME; conditions: recombinant enzyme, 0.5 h
Procedure, shortened: (§2)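 Expressed human CYP3A4 or CYP3A5 at 500 pmol/ml, incubated with 10 µM [14C]saxagliptin and 1 mM NADPH in 100 mM phosphate buffer pH 7.4 at 37°C for 30 min. Stopped with ice-cold acetonitrile; analysed by LC-MS/MS and off-line radioanalysis.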

[9] = biological target: Cytochrome P450 3A4 (Homo sapiens, UniProt P08684); test: Drug metabolism assessed as human CYP3A4-mediated metabolite formation treated with 10 uM of [14C]saxagliptin after 30 mins by LC-MS/MS analysis; format: ADME; conditions: recombinant enzyme, 0.5 h; procedure, shortened: as §2
[10] = test system: Hepatocyte; test: Cytotoxicity against human hepatocytes assessed as change in morphological integrity up to 100 uM; format: cell-based

T1 sequence (P20815 whole entry): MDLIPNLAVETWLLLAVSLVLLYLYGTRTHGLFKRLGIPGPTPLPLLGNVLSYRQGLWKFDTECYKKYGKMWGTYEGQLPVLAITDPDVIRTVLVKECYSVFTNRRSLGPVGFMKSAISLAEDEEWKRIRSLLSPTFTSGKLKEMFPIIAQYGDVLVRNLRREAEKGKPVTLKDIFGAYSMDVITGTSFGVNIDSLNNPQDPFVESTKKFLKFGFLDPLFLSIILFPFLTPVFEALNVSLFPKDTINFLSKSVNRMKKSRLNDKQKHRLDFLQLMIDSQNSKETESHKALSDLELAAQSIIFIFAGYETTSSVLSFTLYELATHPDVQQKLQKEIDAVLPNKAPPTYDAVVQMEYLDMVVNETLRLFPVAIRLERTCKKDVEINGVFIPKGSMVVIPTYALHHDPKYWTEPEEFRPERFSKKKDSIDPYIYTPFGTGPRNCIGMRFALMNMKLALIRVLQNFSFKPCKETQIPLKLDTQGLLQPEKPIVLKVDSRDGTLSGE
Cytochrome P450 3A4, sequence (P08684 whole entry): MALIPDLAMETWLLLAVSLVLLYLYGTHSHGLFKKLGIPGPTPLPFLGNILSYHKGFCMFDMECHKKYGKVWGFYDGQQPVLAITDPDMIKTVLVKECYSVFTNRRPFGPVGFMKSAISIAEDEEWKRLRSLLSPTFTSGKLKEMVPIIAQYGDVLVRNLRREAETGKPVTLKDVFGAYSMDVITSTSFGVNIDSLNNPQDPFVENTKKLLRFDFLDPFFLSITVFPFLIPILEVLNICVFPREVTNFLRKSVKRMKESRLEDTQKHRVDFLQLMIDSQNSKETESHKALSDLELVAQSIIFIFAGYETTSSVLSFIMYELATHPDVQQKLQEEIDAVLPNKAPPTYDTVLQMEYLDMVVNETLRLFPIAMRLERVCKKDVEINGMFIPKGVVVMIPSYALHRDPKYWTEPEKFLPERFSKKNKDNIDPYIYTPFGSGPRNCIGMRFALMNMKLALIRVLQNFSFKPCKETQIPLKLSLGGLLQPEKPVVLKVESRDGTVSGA

dose excreted at 168 h [1] | Activity [2] | Drug metabolism [3] | Drug metabolism [4] | bioavailability [5] | Activity [6] | pIC50 [7] | Drug metabolism [8] | Drug metabolism [9] | SMILES | Activity [10]
0.5% | Not Active | metabolite_detected | metabolite_detected | 76% | Not Active |  |  |  | N#C[C@@H]1C[C@@H]2C[C@@H]2N1C(=O)[C@@H](N)C12CC3CC(CC(O)(C3)C1)C2 [SAXAGLIPTIN ANHYDROUS] | 
 |  |  |  |  |  | < 3.70 | metabolite_detected | metabolite_detected | N#C[C@@H]1C[C@@H]2C[C@@H]2N1C(=O)[C@@H](N)C12CC3CC(O)(CC(O)(C3)C1)C2 | Non-toxic
